Screening results as filed in PubChem BioAssay.
DENV2 CPE – DENV2-induced cell death inhibition. DENV2-infected cells, cytopathic effect rescue, plate reader. CPE inhibition, % at 9.99 µM. 1.7% of 350,000 active; in the data active means CPE inhibition above about 20%, passing the limit was not always enough; inconclusive means no clear call, values can overlap the other calls; tested in BHK-21 cells;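 further: 0% = median of neutral control wells and 100% = median of positive control wells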
SIRT5 inh – inhibitors of human sirtuin-5 desuccinylase; inhibition, % at 15 µM; Q9NXA8; Purified SirT5, succinyl-peptide AMC, trypsin-coupled fluorescence; 1.1% of 330,000 active; AID 652115; in the data active means inhibition above about 15%; inconclusive means no clear call, values can overlap the other calls
Target sequence (Q9NXA8 whole entry, looked up): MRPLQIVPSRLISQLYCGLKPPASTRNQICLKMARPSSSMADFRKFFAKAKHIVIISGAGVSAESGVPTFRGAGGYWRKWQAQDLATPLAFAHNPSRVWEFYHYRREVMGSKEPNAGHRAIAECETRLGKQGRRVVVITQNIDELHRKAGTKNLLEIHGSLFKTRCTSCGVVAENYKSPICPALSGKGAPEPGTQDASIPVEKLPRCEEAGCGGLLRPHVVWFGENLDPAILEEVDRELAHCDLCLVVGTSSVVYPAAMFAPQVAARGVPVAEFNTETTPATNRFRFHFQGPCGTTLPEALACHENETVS
Xi reactivation – reactivates the inactive X chromosome in mouse fibroblasts. XiGFP mouse fibroblasts, % GFP-positive cells imaging, 3 d; cells co-treated with 5-aza-dC sensitizer; scaled so ellipticine positive control = 100%. activation, % at 7.58 µM. 0.055% of 360,000 active. AID 743238;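 active means mean normalized replicate activation at least 10% and every replicate at or above 10%; inconclusive means only one of the two criteria met; inactive means mean below 10% and not all replicates reach 10%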;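 further: 0% = median of on-plate neutral control wells and 100% = ellipticine 6 µM median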
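Material: XiGFP fibroblasts, SV40-immortalized. Buffer or medium: DMEM plus 5-aza-dC sensitizer. Compound: single concentration per compound, delivered by pin transfer. Times: 3 days compound exposure. Controls: ellipticine 6 µM.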
ARNT TACC3 PPI – disruptors of human ARNT/TACC3 interaction. Q9Y6A5. AlphaScreen His-ARNT PAS-B/GST-TACC3 binding, luminescence; TACC3 fragment carries E629A point mutation. inhibition, % at 9.99 µM. 0.66% of 390,000 active;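 active means mean inhibition of replicates at least 50% and at least half of replicates each reaching 50%; inconclusive means half or more replicates reach 50% but mean below 50%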;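 further: 0% = complete ARNT plus TACC3 wells and 100% = ARNT alone without TACC3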
FN deposit inh – fibronectin deposition inhibition. 0.086% of 350,000 active. AH1F fibroblasts, Alexa488-fibronectin deposition fluorescence, overnight. inhibition, % at 12.6 µM;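 active means mean inhibition across replicates of 30% or more, regardless of how many single replicates reach that level; inconclusive means mean under 30% yet at least half of replicates reach 30%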;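 further: positive control wells lacked labelled fibronectin entirely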
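Assay system: AH1F fibroblasts assembling fluorescent fibronectin matrix; Amount: 10000 AH1F cells per well; Buffer or medium: DMEM, 2% serum; Probe or stimulus: Alexa488-fibronectin, 24 nM final in well; Doses: single compound dose, delivered by pin transfer; Incubation: 1 h adhesion, overnight exposure; Measured by: fluorescence 485/525 nm; Read-out: fibronectin deposition inhibition.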
FGF22 binding – shifts melting point of recombinant human FGF22; activity (Tm shift, normalised), % at 9.99 µM; recombinant FGF22 thermal shift, SYPRO orange fluorescence; percent of sucrose octasulfate shift, DMSO zero; 1.5% of 340,000 active; Q9HCT0;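 active means mean Tm shift, scaled 0 neutral to 100 positive control, at about 1.3% or above, every replicate too, limit read from the data; inconclusive means no clear call, values can overlap the other calls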
Target sequence (Q9HCT0 whole entry, looked up): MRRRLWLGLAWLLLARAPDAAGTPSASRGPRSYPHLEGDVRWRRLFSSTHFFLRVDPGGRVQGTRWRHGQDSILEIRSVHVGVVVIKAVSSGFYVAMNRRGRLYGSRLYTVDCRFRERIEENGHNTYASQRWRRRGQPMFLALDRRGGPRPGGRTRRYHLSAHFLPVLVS
* marks the source's active call; other numbers are inactive results. Shown are actives, neighbours in structure and some others; about 3.8% of the full set was active somewhere.

For C[C@@H]1CN([C@@H](C)CO)C(=O)c2cc(NS(=O)(=O)c3ccccc3)ccc2O[C@@H](C)CCCCO[C@@H]1CN(C)S(=O)(=O)c1ccc(F)cc1 the results were DENV2 CPE -2, SIRT5 inh 22*, Xi reactivation 0, ARNT TACC3 PPI -11 and FGF22 binding 0.
Screening O=C(c1ccccc1[N+](=O)[O-])N1CCc2ccccc2C1 returned Xi reactivation 0, ARNT TACC3 PPI -6 and FN deposit inh 4.
Screening COc1ccc(NC(=O)Nc2cccc3c2O[C@H](CN(C)Cc2ccccc2)[C@H](C)CN([C@H](C)CO)C3=O)cc1 returned DENV2 CPE 30*, SIRT5 inh 12, Xi reactivation -1, ARNT TACC3 PPI -3 and FGF22 binding 0.
`Cc1ccc(S(=O)(=O)Nc2ccc3c(c2)CC(=O)N([C@H](C)CO)C[C@@H](C)[C@@H](CN(C)Cc2ccc(Oc4ccccc4)cc2)O3)cc1` gave DENV2 CPE 38*, SIRT5 inh 1, Xi reactivation 1, ARNT TACC3 PPI 15 and FGF22 binding 0.
Screening Cc1c(Cl)c(=O)n2c(=O)c(Cl)c(C)n12 returned DENV2 CPE -4, SIRT5 inh -4, Xi reactivation 0, FN deposit inh 11 and FGF22 binding 44*.
Screening COc1ccc(C(=O)OC(C)CN2CCOCC2)cc1 (centres undefined) returned DENV2 CPE -1, SIRT5 inh -5, Xi reactivation 0, ARNT TACC3 PPI 1, FN deposit inh 3 and FGF22 binding 0.
For CCCCOC(=O)/C(=C/c1cn(C)c2ccccc12)NC(=O)c1ccc(OC)cc1 the results were DENV2 CPE inconclusive, SIRT5 inh -3, Xi reactivation 0, ARNT TACC3 PPI -2, FN deposit inh -1 and FGF22 binding 0.
O=C(C[C@H]1C[C@H]2c3cc(NC(=O)c4cccnc4)ccc3O[C@H]2[C@H](CO)O1)NCc1cccnc1 was read as DENV2 CPE -11, SIRT5 inh 2, Xi reactivation 0, ARNT TACC3 PPI -2, FN deposit inh -14 and FGF22 binding 0.
For NS(=O)(=O)c1cccc(NC(=O)COC(=O)Cc2ccc(S(=O)(=O)N3CCCCC3)s2)c1 the results were DENV2 CPE 0, SIRT5 inh 2, Xi reactivation 0, ARNT TACC3 PPI -9, FN deposit inh 5 and FGF22 binding 43*.
Screening CC1CC(C)CN(C(=O)COC(=O)c2nccnc2N)C1 (centres undefined) returned DENV2 CPE 45*, SIRT5 inh -32, Xi reactivation 0, ARNT TACC3 PPI 30, FN deposit inh 6 and FGF22 binding 0.
CCOc1ccc(CCNC(=O)c2ccc(C)c(NC3=NC4CS(=O)(=O)CC4S3)c2)cc1 (centres undefined) was read as DENV2 CPE inconclusive, SIRT5 inh 0, Xi reactivation 0, ARNT TACC3 PPI 1, FN deposit inh 1 and FGF22 binding 0.
`C[C@H](CO)N1C[C@H](C)[C@@H](CN(C)S(C)(=O)=O)OCCCC[C@H](C)Oc2ccc(NC(=O)Nc3ccc(F)cc3)cc2C1=O` gave DENV2 CPE 26*, Xi reactivation 0, ARNT TACC3 PPI -4 and FGF22 binding 0.
COc1ccc2c3c(n(C)c2c1)[C@@H](CO)N(CC1CC1)CC31CCN(C(=O)c2ccccc2)CC1 was read as Xi reactivation 0.
COC(=O)c1ccc2nc(-c3cccc(Br)c3)c(Cc3ccccc3OC)n2c1 was read as DENV2 CPE -4, SIRT5 inh -4, Xi reactivation 0, FN deposit inh 2 and FGF22 binding 0.
`C[C@@H]1CN([C@@H](C)CO)C(=O)c2cc(NS(=O)(=O)c3cn(C)cn3)ccc2O[C@@H](C)CCCCO[C@H]1CN(C)C` gave DENV2 CPE -1, SIRT5 inh 1, ARNT TACC3 PPI -7 and FGF22 binding 0.
`COc1cccc(-c2ccc3c(c2)O[C@H](CN(C)C)[C@H](C)CN([C@H](C)CO)S3(=O)=O)c1` gave DENV2 CPE 19, SIRT5 inh -2, Xi reactivation 0, ARNT TACC3 PPI -2 and FGF22 binding 0.
For COc1ccc(-c2cc(-c3ccc(Cl)cc3)c(C#N)c(SCC(=O)O)n2)cc1 the results were DENV2 CPE 61*, SIRT5 inh 4, Xi reactivation 0, ARNT TACC3 PPI -4, FN deposit inh 19 and FGF22 binding 0.
